Each structure is given as a SMILES string. Active and inactive are the calls of the source. No cut-off for these calls is given here. Some results are limits rather than exact numbers.

This note sets out measurements from ChEMBL document CHEMBL1152654, “Development of a highly water-soluble peptide-based human neutrophil elastase inhibitor; AE-3763 for treatment of acute organ injury” (Bioorg Med Chem, 2009).

In data set [1] the test system is Hamster. Nature of the data set: Inhibition of human neutrophil elastase-induced lung hemorrhage in hamster at 10 mg/kg, iv administered as bolus dose. The class given is functional. Particulars: Cricetinae. In outline: (§1)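 Hamster lung hemorrhage induced by HNE instillation; compound given as iv bolus. One hour after HNE, BALF collected and centrifuged; supernatant absorbance at 414 nm taken as hemorrhage; % inhibition reported.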

The test system of data set [2] is Hamster. Nature of the data set: Inhibition of human neutrophil elastase-induced lung hemorrhage in hamster at 3 mg/kg, iv administered as bolus dose. In kind it is functional. The conditions noted are these: Cricetinae. In outline: as §1
Data set [3] deals with Hamster. Nature of the data set: Inhibition of human neutrophil elastase-induced lung hemorrhage in hamster at 10 mg/kg/hr, iv administered as infusion. The class given is functional. Particulars: Cricetinae. In outline:
(§2)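 Hamster lung hemorrhage induced by HNE instillation, with compound delivered by iv infusion over more than 70 min. BALF collected 1 h after HNE and centrifuged; supernatant absorbance at 414 nm used as hemorrhage measure; % inhibition reported.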

The subject of data set [4] is Hamster. Nature of the data set: Inhibition of human neutrophil elastase-induced lung hemorrhage in hamster at 3 mg/kg/hr, iv administered as infusion. In kind it is functional. The conditions noted are these: Cricetinae. In outline:
as §2

Data set [5] concerns Hamster. Nature of the data set: Inhibition of human neutrophil elastase-induced lung hemorrhage in hamster at 1 mg/kg/hr, iv administered as infusion. In kind it is functional. Particulars: Cricetinae. The procedure, abridged: as §2
Data set [6] has as its system Hamster. Put plainly: Inhibition of human neutrophil elastase-induced lung hemorrhage in hamster at 30 mg/kg, iv administered as bolus dose. The class given is functional. Particulars: Cricetinae. The procedure, abridged:
as §1

Data set [7] deals with Hamster. Nature of the data set: Inhibition of human neutrophil elastase-induced lung hemorrhage in iv dosed hamster administered as bolus dose. In kind it is functional. The conditions noted are these: Cricetinae. In outline:
as §1

Data set [8] relates to Hamster. Nature of the data set: Inhibition of human neutrophil elastase-induced lung hemorrhage in iv dosed hamster administered as infusion. The class given is functional, Cricetinae. The procedure, abridged:
as §2

Data set [9] is described as follows: Aqueous solubility in water. The class given is physicochemical.
Data set [10] deals with Hamster. Put plainly: Antiinflammatory activity in iv dosed hamster assessed as inhibition of LPS-induced lung edema. The class given is functional, Cricetinae. In outline: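 Hamsters given LPS intratracheally; jugular-vein infusion started immediately after LPS and continued up to 6 h. Whole-lung wet weight measured at 6 h after LPS and corrected for each animal's body weight.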

Data set [11] deals with Mus musculus. Nature of the data set: Toxicity in mouse assessed as overt effects up to 300 mg/kg, iv. Also noted: dose 300 mg/kg, route intravenous. The class given is organism-based. Particulars: in vivo.
The species entered for data set [12] is Mus musculus. Particulars: C3H/HeN, 10 to 100 mg/kg.

Take `CC(C)[C@H](NC(=O)[C@@H]1CCCN1C(=O)[C@@H](NC(=O)CN1CCC(=O)N(CC(=O)O)C1=O)C(C)C)C(=O)c1nc2ccccc2o1`: the inhibition in vivo at 10 mg/kg in data set [1] was 34%. Besides, the inhibition in vivo at 3 mg/kg in [2] came to 38%.
`COC(=O)C(=O)[C@@H](NC(=O)[C@@H]1CCCN1C(=O)[C@@H](NC(=O)CN1CCN(CC(=O)O)C(=O)C1=O)C(C)C)C(C)C`: the inhibition in vivo at 10 mg/kg/hr in data set [3] was determined as 94%. Moreover, the inhibition in vivo at 3 mg/kg/hr in data set [4] is 48%.
With `CC(C)[C@H](NC(=O)[C@@H]1CCCN1C(=O)[C@@H](NC(=O)CN1CCN(CC(=O)O)CC1)C(C)C)C(=O)c1nc2ccccc2o1`, the inhibition in vivo at 10 mg/kg in data set [1] was 70%. Moreover, in [2], the inhibition in vivo at 3 mg/kg amounted to 44%. For the same compound, the inhibition in vivo at 10 mg/kg/hr in data set [3] came to 87%. In addition, the inhibition in vivo at 3 mg/kg/hr in data set [4] came to 48%. Further, in data set [5], the inhibition in vivo at 1 mg/kg/hr is 34%.
As to `CC(C)[C@H](NC(=O)[C@@H]1CCCN1C(=O)[C@@H](NC(=O)COc1ccc(OCC(=O)O)cc1)C(C)C)C(=O)c1nc2ccccc2o1`, in data set [6], the inhibition in vivo at 30 mg/kg came out at 56%. Moreover, the inhibition in vivo at 10 mg/kg in [1] is 38%.
As for `CC(C)[C@H](NC(=O)[C@@H]1CCCN1C(=O)[C@@H](NC(=O)Cn1ncc(=O)n(CC(=O)O)c1=O)C(C)C)C(=O)c1nc2ccccc2o1`, the inhibition in vivo at 10 mg/kg in data set [1] was 33%. Moreover, in [2], the inhibition in vivo at 3 mg/kg amounted to 14%.
On the same counts, the results for `CC(C)[C@H](NC(=O)[C@@H]1CCCN1C(=O)[C@@H](NC(=O)CN1C(=O)N(CC(=O)O)C(C)(C)C1=O)C(C)C)C(=O)c1nc2ccccc2o1` are 59% and 20%.
Consider `CC(C)[C@H](NC(=O)[C@@H]1CCCN1C(=O)[C@@H](NC(=O)Cn1ccc(=O)n(CC(=O)O)c1=O)C(C)C)C(=O)C(=O)NCc1ccccc1`, for which the inhibition in vivo at 10 mg/kg/hr in data set [3] turned out to be 90%. The inhibition in vivo at 3 mg/kg/hr in data set [4] came out at 78%. Besides, the inhibition in vivo at 1 mg/kg/hr in data set [5] was found to be 32%.
In the case of `Cc1nn(CC(=O)N[C@H](C(=O)N2CCC[C@H]2C(=O)N[C@H](C(=O)c2nc3ccccc3o2)C(C)C)C(C)C)c(=O)n(CC(=O)O)c1=O`, in data set [1], the inhibition in vivo at 10 mg/kg came to 48%.
As for `COC(=O)C(=O)[C@@H](NC(=O)[C@@H]1CCCN1C(=O)[C@@H](NC(=O)Cn1ccc(=O)n(CC(=O)O)c1=O)C(C)C)C(C)C`, the inhibition in vivo at 10 mg/kg/hr in data set [3] was found to be 94%. In addition, the inhibition in vivo at 3 mg/kg/hr in [4] worked out at 43%. The inhibition in vivo at 1 mg/kg/hr in data set [5] is 32%.
`CC(C)[C@H](NC(=O)[C@@H]1CCCN1C(=O)[C@@H](NC(=O)CN1CCN(CC(=O)O)C1=O)C(C)C)C(=O)c1nc2ccccc2o1`: in [1], the inhibition in vivo at 10 mg/kg is 68%. Further, the inhibition in vivo at 3 mg/kg in data set [2] was determined as 22%. In addition, the inhibition in vivo at 10 mg/kg/hr in data set [3] is 90%. Further, in [4], the inhibition in vivo at 3 mg/kg/hr stood at 31%. Besides, in [5], the inhibition in vivo at 1 mg/kg/hr was 25%.
`CC(C)[C@H](NC(=O)Cn1ccc(=O)n(CC(=O)O)c1=O)C(=O)N1CCC[C@H]1C(=O)N[C@H](C(=O)C(F)(F)F)C(C)C` (mixture of isomers): the inhibition in vivo at 10 mg/kg/hr in data set [3] amounted to 79%. The inhibition in vivo at 3 mg/kg/hr in data set [4] turned out to be 7.6%. In addition, the inhibition in vivo at 1 mg/kg/hr in [5] is -1.2%.
For the compound `CC(C)[C@H](NC(=O)CN1CCN(CC(=O)O)C1=O)C(=O)N1CCC[C@H]1C(=O)N[C@H](C(=O)C(F)(F)F)C(C)C`, the inhibition in vivo at 10 mg/kg/hr in data set [3] amounted to 97%. For the same compound, the inhibition in vivo at 3 mg/kg/hr in [4] was 84%. In addition, the inhibition in vivo at 1 mg/kg/hr in [5] stood at 45%. Also, the ED50 in data set [7] was determined as 1.2 mg/kg; in [8], 0.42 mg/kg/h. Also, the solubility in data set [9] was over 1000 mg/mL. For the same compound, in [10], the MED worked out at 3 mg/kg/h. The Activity entry in [11] is “Non-toxic”. In addition, in data set [12], the inhibition entry was “Active”.
Regarding `CC(C)[C@H](NC(=O)[C@@H]1CCCN1C(=O)[C@@H](NC(=O)CN1C(=O)N(CC(=O)O)C(=O)C1(C)C)C(C)C)C(=O)c1nc2ccccc2o1`, the inhibition in vivo at 10 mg/kg in [1] was 42%. Besides, the inhibition in vivo at 3 mg/kg in data set [2] worked out at 40%.
Take `CC(C)[C@H](NC(=O)[C@@H]1CCCN1C(=O)[C@@H](NC(=O)CN1CC(=O)N(CC(=O)O)CC1=O)C(C)C)C(=O)c1nc2ccccc2o1`: the inhibition in vivo at 10 mg/kg in data set [1] came to 67%. For the same compound, the inhibition in vivo at 3 mg/kg in [2] came to 20%. For the same compound, the inhibition in vivo at 10 mg/kg/hr in data set [3] was 90%. Moreover, in [4], the inhibition in vivo at 3 mg/kg/hr amounted to 73%. Besides, in data set [5], the inhibition in vivo at 1 mg/kg/hr worked out at 55%.
For `CC(C)[C@H](NC(=O)[C@@H]1CCCN1C(=O)[C@@H](NC(=O)CN1CCN(CC(=O)O)C(=O)C1=O)C(C)C)C(=O)C(=O)NCc1ccccc1`, the inhibition in vivo at 10 mg/kg/hr in [3] turned out to be 89%. Moreover, in data set [4], the inhibition in vivo at 3 mg/kg/hr was 47%. Besides, the inhibition in vivo at 1 mg/kg/hr in [5] was 31%.
Turning to `CC(C)[C@H](NC(=O)[C@@H]1CCCN1C(=O)[C@@H](NC(=O)Cn1c(=O)ccn(CC(=O)O)c1=O)C(C)C)C(=O)c1nc2ccccc2o1`, the inhibition in vivo at 30 mg/kg in [6] came out at 94%. Besides, the inhibition in vivo at 10 mg/kg in data set [1] worked out at 47%. For the same compound, the inhibition in vivo at 3 mg/kg in [2] was determined as 34%.
Consider `CC(C)[C@H](NC(=O)[C@@H]1CCCN1C(=O)[C@@H](NC(=O)Cn1ccc(=O)n(CC(=O)O)c1=O)C(C)C)C(=O)c1nc2ccccc2o1`, for which the inhibition in vivo at 30 mg/kg in [6] is 97%. Moreover, the inhibition in vivo at 10 mg/kg in data set [1] was 66%. For the same compound, in [2], the inhibition in vivo at 3 mg/kg came out at 24%. Besides, in data set [3], the inhibition in vivo at 10 mg/kg/hr is 93%. In [4], the inhibition in vivo at 3 mg/kg/hr amounted to 62%. The inhibition in vivo at 1 mg/kg/hr in data set [5] is 50%.
For `CC(C)[C@H](NC(=O)[C@@H]1CCCN1C(=O)[C@@H](NC(=O)CN1C(=O)CN(CC(=O)O)C1=O)C(C)C)C(=O)c1nc2ccccc2o1`, in data set [6], the inhibition in vivo at 30 mg/kg was found to be 81%. Besides, the inhibition in vivo at 10 mg/kg in data set [1] came to 72%. In addition, the inhibition in vivo at 3 mg/kg in data set [2] worked out at 37%. In addition, the inhibition in vivo at 10 mg/kg/hr in [3] is 53%. Besides, the inhibition in vivo at 3 mg/kg/hr in [4] turned out to be 57%. Besides, the inhibition in vivo at 1 mg/kg/hr in [5] is 39%.
Take `CC(C)[C@H](NC(=O)[C@@H]1CCCN1C(=O)[C@@H](NC(=O)CN1CCN(CC(=O)O)C(=O)C1=O)C(C)C)C(=O)c1nc2ccccc2o1`: the inhibition in vivo at 10 mg/kg in [1] was 88%. Further, the inhibition in vivo at 3 mg/kg in data set [2] was 57%. For the same compound, in [3], the inhibition in vivo at 10 mg/kg/hr was 95%. The inhibition in vivo at 3 mg/kg/hr in [4] worked out at 76%. For the same compound, in data set [5], the inhibition in vivo at 1 mg/kg/hr was 41%.
In the case of `Cc1cn(CC(=O)N[C@H](C(=O)N2CCC[C@H]2C(=O)N[C@H](C(=O)c2nc3ccccc3o2)C(C)C)C(C)C)c(=O)n(CC(=O)O)c1=O`, in data set [6], the inhibition in vivo at 30 mg/kg is 92%. In data set [1], the inhibition in vivo at 10 mg/kg was determined as 70%. Also, the inhibition in vivo at 3 mg/kg in data set [2] turned out to be 39%. In [3], the inhibition in vivo at 10 mg/kg/hr was determined as 56%. The inhibition in vivo at 3 mg/kg/hr in data set [4] was found to be 38%. The inhibition in vivo at 1 mg/kg/hr in data set [5] was determined as 33%.
`CC(C)[C@H](NC(=O)[C@@H]1CCCN1C(=O)[C@@H](NC(=O)CN1CC(=O)N(CC(=O)O)C1=O)C(C)C)C(=O)c1nc2ccccc2o1`: the inhibition in vivo at 30 mg/kg in data set [6] was 91%. Further, in [1], the inhibition in vivo at 10 mg/kg was 67%. Further, in [2], the inhibition in vivo at 3 mg/kg amounted to 32%. Besides, the inhibition in vivo at 10 mg/kg/hr in [3] is 78%. Moreover, the inhibition in vivo at 3 mg/kg/hr in data set [4] stood at 44%. In addition, the inhibition in vivo at 1 mg/kg/hr in [5] was -7%.
